Our source for the IC50, Activity and inhibition values is ChEMBL document CHEMBL3585301 (Bioorg Med Chem Lett, 2014).

Data set [1] relates to MV4-11. Description: Anticancer activity against human MV4-11 cells assessed as reduction in cell proliferation after 48 hrs by WST-1 assay. The class given is functional, cell-based. The settings on record: MV4-11, 48 h. A digest of the protocol: (§1)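 Cells were exposed to compound for 48 h and proliferation was measured from dose-response curves. NCM460 was tested at doses up to 20 µM. U-2 OS was also read in the 2.5-5.0 µM range. IC50 was calculated from the curves. Data are mean of quadruplicates ± SD from three independent trials.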

Data set [2] relates to Jurkat E6.1. Description: Anticancer activity against human Jurkat E6-1 cells assessed as reduction in cell proliferation after 48 hrs by WST-1 assay. The class given is functional, cell-based. The settings on record: Jurkat E6.1, 48 h. A digest of the protocol: as §1
A short description of data set [3]: Anticancer activity against human Saos2 cells assessed as reduction in cell proliferation after 48 hrs by WST-1 assay. Type of data set: functional, cell-based. The settings on record: SAOS-2, 48 h. A digest of the protocol: as §1
Data set [4] concerns U2OS. The data set can be described thus: Anticancer activity against human U2OS cells assessed as reduction in cell proliferation after 48 hrs by WST-1 assay. The class given is functional, cell-based. A digest of the protocol: as §1
Data set [5] is described as follows: Cytotoxicity against human NCM460 cells assessed as reduction in cell proliferation after 48 hrs by WST-1 assay. The class given is cell-based. To be noted: NCM460, 48 h. A digest of the protocol: as §1
In data set [6] the test system is U2OS. The data set can be described thus: Anticancer activity against human U2OS cells assessed as reduction in cell proliferation at 2.5 to 5 uM after 48 hrs by WST-1 assay. On the set-up: scale not given: the % may be the effect or the level left. Type of data set: functional. A digest of the protocol: as §1
The test system of data set [7] is SAOS-2. The data set can be described thus: Induction of apoptosis in human Saos2 cells assessed as phosphatidylserine externalization at 0.01 and 5 uM after 48 hrs by AnnexinV/propidium iodide staining based Tali-image based cytometry. Type of data set: functional, cell-based. The method, boiled down:
(§2)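 After 48 h treatment, phosphatidylserine externalization was detected with Annexin V–Alexa Fluor 488, and membrane-permeabilized (necrotic) cells were detected by propidium iodide uptake. Green and/or red populations were quantified by image-based cytometry. Signal above the control baseline was scored as apoptotic, necrotic, or both. Data are mean ± SD of three independent trials.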

Data set [8] concerns MV4-11. Description: Induction of apoptosis in human MV4-11 cells assessed as phosphatidylserine externalization at 0.0075 and 5 uM after 48 hrs by AnnexinV/propidium iodide staining based Tali-image based cytometry. Type of data set: functional, cell-based. A digest of the protocol: as §2
Data set [9] can be described thus: Induction of apoptosis in human NCM460 cells assessed as phosphatidylserine externalization 0.1 and 20 uM after 48 hrs by AnnexinV/propidium iodide staining based Tali-image based cytometry. The class given is cell-based. The settings on record: ncm460, 48 h. A digest of the protocol: as §2
For data set [10], the target named is T1, Tubulin (Sus scrofa) (UniProt P02554+P02550). The data set can be described thus: Inhibition of porcine brain tubulin polymerization at 3 uM measured for 1 hr by spectrofluorometer analysis. A digest of the protocol:
(§3)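 This was an in vitro tubulin polymerization assay monitored kinetically for 1 h against a DMSO vehicle control. Polymerization was read fluorometrically from incorporation of a fluorescent reporter, in relative fluorescence units. Data are mean of duplicates ± SEM of three independent trials, compared with control.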

The target of data set [11] is T1, Tubulin (Sus scrofa). Description: Inhibition of porcine brain tubulin polymerization at 10 uM measured for 1 hr by spectrofluorometer analysis. A digest of the protocol: as §3
Data set [12] has as its system U2OS. Description: Anticancer activity against human U2OS cells assessed as reduction in cell proliferation at 10 uM after 48 hrs by WST-1 assay. The class given is functional, cell-based. A digest of the protocol:
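This was a blind single-concentration screen of a 600-compound library against U-2 OS osteosarcoma cells. Each compound was tested at 10 µM for 48 h, and reduced proliferation was flagged for follow-up.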

Activity calls are given as the source filed them. The calls are words filed in the database; no cut-off is given here.

T1 sequence (P02550 whole entry, looked up): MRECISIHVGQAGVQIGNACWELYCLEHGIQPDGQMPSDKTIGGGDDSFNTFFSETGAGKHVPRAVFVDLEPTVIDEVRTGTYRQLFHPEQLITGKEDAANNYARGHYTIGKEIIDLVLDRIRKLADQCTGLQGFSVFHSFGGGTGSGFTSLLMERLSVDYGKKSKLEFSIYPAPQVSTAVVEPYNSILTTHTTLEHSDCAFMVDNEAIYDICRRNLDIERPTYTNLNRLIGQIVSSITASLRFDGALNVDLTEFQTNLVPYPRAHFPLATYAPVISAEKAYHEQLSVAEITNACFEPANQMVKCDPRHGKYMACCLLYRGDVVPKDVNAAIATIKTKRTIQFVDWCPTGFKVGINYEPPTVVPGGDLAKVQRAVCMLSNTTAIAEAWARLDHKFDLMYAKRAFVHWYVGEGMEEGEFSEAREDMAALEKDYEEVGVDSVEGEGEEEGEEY
T1 sequence (P02554 whole entry, looked up): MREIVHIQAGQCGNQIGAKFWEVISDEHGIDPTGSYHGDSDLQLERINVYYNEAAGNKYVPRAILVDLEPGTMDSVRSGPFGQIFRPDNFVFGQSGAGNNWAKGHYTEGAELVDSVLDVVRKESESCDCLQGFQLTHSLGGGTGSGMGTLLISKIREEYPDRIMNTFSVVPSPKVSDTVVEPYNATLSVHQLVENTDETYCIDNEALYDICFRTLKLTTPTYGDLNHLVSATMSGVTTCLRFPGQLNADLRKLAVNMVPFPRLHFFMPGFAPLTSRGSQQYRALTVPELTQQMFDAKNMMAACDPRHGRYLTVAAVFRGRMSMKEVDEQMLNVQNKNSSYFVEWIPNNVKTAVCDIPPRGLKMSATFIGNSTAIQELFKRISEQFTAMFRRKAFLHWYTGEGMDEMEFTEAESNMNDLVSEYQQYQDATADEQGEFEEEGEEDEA

Take `COc1cc(-c2ccc(OC)c(OC)c2OC)ccc1O`: the 50% inhibitory concentration (IC50) in data set [1] was 1.25 µM; in data set [2], 0.486 µM; in [3], 1.77 µM; in [4] it was above 20 µM; in data set [5] it was above 20 µM. The Activity was 60% in [6] and “Non-toxic” in data set [9]. The result in data set [7] and in data set [8] was Active. Besides, the inhibition result in data set [10], in data set [11] and in data set [12] was “Active” throughout.

In the case of `COc1ccc(/C=C\c2cc(OC)c(OC)c(OC)c2)cc1O` [COMBRETASTATIN A4], the IC50 is 0.00627 µM in [1]; 0.00608 µM in data set [2]; 0.0114 µM in data set [3]; 0.0141 µM in data set [4]; above 20 µM in data set [5]. The Activity in data set [6] is recorded as 30%; in data set [9], “Non-toxic”. The result in data set [7] and in [8] was Active. For the same compound, in data set [10], the inhibition entry is “Active”.

Consider `COc1ccc(-c2ccc(OC)c(OC)c2OC)cc1O`, for which the IC50 was 2.76 µM in data set [1]; 0.965 µM in data set [2]; 5.43 µM in [3]; above 20 µM in [4]; above 20 µM in data set [5]. Moreover, the Activity is 60% in data set [6] and “Non-toxic” in [9]. In addition, the outcome in [7] and in data set [8] was Active. Further, the inhibition result in data set [10] is “inactive”. Further, the inhibition result in data set [11] and in data set [12] was “Active” in each case.
